Results gathered from unrelated publications.
Each line is one published result; the experiments were not run side by side.
Read-out: metabolic stability
Host: rat

Compound | system | conditions | half-life [min]
COc1ccccc1Cn1nc(-c2ccc(CO)o2)c2ccccc21 | liver microsomes | 1 µM, pH 7.4 | 2
Cc1[nH]c(C)c(S(=O)(=O)Nc2ccc(C(F)(F)F)c(Cl)c2)c1C(=O)N(C)C | liver microsomes |  | 5.7
CCN(CC)Cc1ccc2cc(COC(=O)Nc3ccc(C(=O)NO)cc3)ccc2c1 | liver microsomes | pH 7.4 | 92.9
N#Cc1ccc(C[C@H](Nc2c(Nc3ccc(F)cc3)c(=O)c2=O)C(=O)N2CCc3ccccc32)cc1 | liver microsomes | 10 µM, pH 7.4 | 20
COc1cc(-c2cc(C(C)=O)n3ccccc23)c(OC)cc1Cn1ccnc1 | liver microsomes | 1 µM, pH 7.4 | 94.3
NCc1ccc(-c2nn(Cc3ccncc3)c3ccccc23)o1 | liver microsomes | 1 µM, pH 7.4 | ~17
N#Cc1ccc(C[C@H](Nc2ncc(-c3ccc(F)cc3)o2)C(=O)N2CCc3ccccc32)cc1 | liver microsomes | 10 µM, pH 7.4 | 43
O=C(Nc1ccc(OC(F)(F)Cl)cc1)c1cnc(N2CC[C@@H](O)C2)c(-c2ccn[nH]2)c1 | liver microsomes | 1 µM, pH 7.4 | 179
NCc1ccc(-c2nn(Cc3ccccc3)c3ccccc23)o1 | liver microsomes |  | 85
C=CCn1c(=O)c2cnc(Nc3ccc(N4CCN(C)CC4)cc3)nc2n1-c1ccc2c(n1)[C@@](O)(CC)CC2 | hepatocytes |  | 175
N#Cc1ccc(C[C@H](NC(=O)c2cc3ccc(F)cc3[nH]2)C(=O)N2CCc3ccccc32)cc1 | liver microsomes | 10 µM, pH 7.4 | 105
COc1ccc(Cn2cc(CO[C@@H]3O[C@H]4[C@H](OC[C@H]4O)[C@H]3O)nn2)cc1 | liver microsomes |  | 120
OCc1ccc(-c2nn(Cc3ccncc3)c3ccccc23)o1 | liver microsomes | 1 µM, pH 7.4 | 12
N#Cc1ccc(C[C@H](Nc2nnc(-c3ccc(Br)cc3)o2)C(=O)N2CCc3ccccc32)cc1 | liver microsomes | 10 µM, pH 7.4 | 27
